Source: PubChem BioAssay (several laboratories)
Most compounds without a hit are left out; they make up all but 2.5% or so of the library.
EP2 mod – modulators of human EP2 prostaglandin E2 receptor; actives 0.83% (n = 260,000); AID 940; EP2-expressing cells, cAMP HTRF FRET, PGE2 co-stimulation; P43116; induction, % at 25 µM;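 active means compounds whose cAMP rise, as percent of the full-agonist control response, exceeds 60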;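 further: rat C6 glioma line stably carrying human EP2 under a CMV promoter; the protocol text gives 20 µM as final concentration; 100% = response of wells given 1 µM PGE2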
Target sequence (P43116 whole entry, looked up): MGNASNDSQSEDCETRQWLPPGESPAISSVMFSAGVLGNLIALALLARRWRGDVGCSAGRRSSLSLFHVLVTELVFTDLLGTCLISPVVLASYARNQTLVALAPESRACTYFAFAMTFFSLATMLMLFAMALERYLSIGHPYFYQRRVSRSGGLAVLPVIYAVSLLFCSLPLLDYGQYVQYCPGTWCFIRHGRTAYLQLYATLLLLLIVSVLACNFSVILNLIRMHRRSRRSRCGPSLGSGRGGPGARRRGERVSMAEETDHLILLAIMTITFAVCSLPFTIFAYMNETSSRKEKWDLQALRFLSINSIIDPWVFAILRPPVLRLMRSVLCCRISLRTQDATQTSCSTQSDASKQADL
HKDC1 inhibitor – HKDC1 (human) hexokinase inhibition | actives 0.16% (n = 340,000) | recombinant HKDC1, G6PDH/diaphorase resazurin coupled fluorescence | inhibition, % at 20 µM | AID 493160;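 active means inhibition above about 35% when tested at 20 µM, limit read from the data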;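 further: plate controls were DMSO wells with enzyme for no effect and DMSO wells lacking enzyme for full effect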
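Test system: recombinant HKDC1 (HK5) hexokinase enzyme, produced in-house; Amount: enzyme 5 µg/mL final; Buffer or medium: Tris pH 8.0 buffer with MgCl2, Tween-20, BSA, BME; Reagent: glucose and ATP substrates; Doses: 20 µM test compound, 1% DMSO; Incubation: 90 min reaction incubation at room temperature, dark; Detection: resorufin fluorescence at 613 nm.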
TbHK1 inh – blocks Trypanosoma brucei hexokinase 1 activity. recombinant TbHK1, G6PDH-coupled NADH A340. inhibition, % at 10 µM. actives 0.11% (n = 220,000);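 active means inhibition of 50% or more in the single-dose primary screen; inactive means inhibition below 50%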
PHOSPHO1 block – blocks human PHOSPHO1 phosphatase activity | actives 1.1% (n = 290,000) | AID 1565 | recombinant PHOSPHO1, absorbance phosphatase assay | inhibition, % at 13.3 µM | Q8TCT1; in the data active means inhibition above about 60%
EP2 antag – EP2 receptor (human) inhibition; inhibition, % at 25 µM; actives 0.52% (n = 260,000); P43116; AID 1422; C6 glioma cells expressing human EP2, cAMP TR-FRET; cells stimulated with saturating PGE2;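 active means percent inhibition above 40 after rounding to a whole number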;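 further: rat C6 glioma host cells with rolipram phosphodiesterase inhibitor present; the protocol text gives 20 µM as final concentration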
PfGluPho inh – PfG6PD (Plasmodium falciparum) enzyme inhibition; inhibition, % at 20 µM; actives 0.78% (n = 350,000); PfGluPho enzyme, NADPH resazurin-diaphorase fluorescence;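 active means inhibition reaching at least a set limit at 20 µM in the primary screen, cut at about 59% in these data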;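 further: 0% = DMSO wells with substrate and 100% = DMSO wells lacking glucose-6-phosphate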
Starred values were filed as active, the others as inactive; nt = not tested or not shown.

SMILES | EP2 mod | HKDC1 inhibitor | TbHK1 inh | PHOSPHO1 block | EP2 antag | PfGluPho inh
CCOC(=O)Cc1csc(NC(=O)CSc2nnc(COc3ccccc3)n2C)n1 | 22.6 | nt | nt | nt | 8.6 | nt
CC12CCC(=O)C=C1CCC1C2C(=O)CC2(C)C1CCC2(O)C(=O)CO (stereo not drawn) | nt | 1.5 | nt | 19.1 | nt | -18.8
O=C(Cc1ccc(S(=O)(=O)N2CCCC2)s1)Nc1nc2c(s1)CCCC2 | 29.3 | 4.3 | 1.9 | 61.4* | 8.5 | 5.6
CC(=O)C1=C(c2ccc(Br)cc2)C(=O)c2ccccc2C1=O | -88.3 | 82.7* | 1.2 | 5.8 | 6.6 | 106.0*
Cc1ccccc1N=Cc1ccc[nH]1 | nt | -2.8 | nt | nt | nt | -6.4
CCOc1ccc(N=c2scc(-c3ccc(OC)cc3)n2CCO)cc1 | -17.8 | 2.9 | -3.9 | -35.3 | 10.9 | -2.1
O=C(Cn1ncc2cccn2c1=O)OCC(F)(F)F | -15.5 | nt | nt | nt | 7.1 | nt
N#CCCN1CCN(C(=S)c2ccc(-c3cccc(Cl)c3)o2)CC1 | -13.0 | -3.6 | -35.7 | 25.2 | 7.0 | 1.9
CC(C)N1CC=C2C(C1)C(c1ccc(Cl)cc1)C(C#N)=C(N)C2(C#N)C#N (stereo not drawn) | 78.8* | nt | nt | nt | 10.1 | nt
COC(=O)c1sc(=S)n(-c2ccccc2OC)c1N | 13.4 | -1.6 | -9.7 | -121.9 | 6.0 | 7.2
Cc1ccc(NN2C(=O)C=C(c3ccc(Cl)cc3)C2=O)cc1 | -32.6 | 8.3 | -2.6 | 10.8 | 40.2* | 15.2
C=CCn1c(NC(=O)c2ccc(C)cc2)c(C#N)sc1=N | 15.3 | -1.4 | 1.9 | 96.2* | 15.4 | 15.8
CC(C)(C)c1ccc(C(=O)NCC(=O)OCC(=O)Nc2nc(-c3ccc(F)cc3)cs2)cc1 | 15.7 | -11.0 | -0.4 | 61.6* | 7.5 | 10.2
Oc1ccc2ccccc2c1C=NCc1ccccc1 | -42.4 | 19.7 | -1.9 | 16.9 | 20.0 | 17.4
CC1CCc2c(sc3ncn4c(=O)n(CC(=O)N5CCNC(=O)C5(C)C)nc4c23)C1 (stereo not drawn) | 9.1 | nt | nt | nt | nt | nt
CCOCCCNc1nc2c(c(=O)[nH]c(=O)n2C)n1Cc1cccc(C)c1 | 5.5 | nt | nt | nt | 12.0 | nt
COc1ccc(-n2c(-c3ccc(C(C)(C)C)cc3)n[nH]c2=S)c(OC)c1 | nt | nt | nt | nt | nt | 20.7
CCOC(=O)c1c(S(=O)(=O)NCC(=O)Nc2cccc(C)c2)c(C)n(C)c1C | nt | 5.2 | nt | 69.7* | nt | -11.1
COc1ccc(C(OC(=O)c2cccs2)C(=O)NCc2ccccc2)cc1OC (stereo not drawn) | -10.8 | nt | nt | nt | 19.8 | nt
CC(C)C(=O)N1CCN(c2ccc(NC(=O)c3ccccc3Cl)cc2Cl)CC1 | -26.4 | nt | nt | nt | 11.8 | nt
O=C(CSc1nc2ccc(S(=O)(=O)N3CCOCC3)cc2[nH]1)N1CCOCC1 | -8.5 | -28.9 | 27.3 | 67.0* | 15.4 | 53.4
COCCCNC(=S)NC1CC2CCCC(C1)N2Cc1cccs1 (stereo not drawn) | -11.6 | -9.1 | 1.8 | 68.7* | 12.8 | -1.4
COCCn1c(C)cc(C2=NNC(=Nc3ccc(OC)cc3)SC2)c1C | -12.4 | -20.6 | -19.5 | -54.7 | 7.7 | 28.9
O=C(O)CCCN1C(=O)/C(=C/C=C/c2ccco2)SC1=S | 74.5* | 20.2 | -0.4 | 6.2 | 10.9 | 29.5
O=S1(=O)CC2NC(=S)N(c3cccc(Br)c3)C2C1 (stereo not drawn) | 70.4* | -0.8 | -2.7 | 37.0 | 5.9 | 13.2
SMILES | EP2 mod | HKDC1 inhibitor | TbHK1 inh | PHOSPHO1 block | EP2 antag | PfGluPho inh
CCn1ccc2cc(OC)ccc2c1=S | 23.9 | 3.8 | -1.0 | 86.9* | 19.1 | 16.5
COc1ccc(CCN2CCC(O)(c3cccnc3)CC2)cc1 | -32.7 | nt | nt | nt | nt | nt
O=C(O)C1CCc2sc3[nH]c(=S)n(-c4ccccc4)c(=O)c3c21 (stereo not drawn) | 27.3 | 0.8 | -56.2 | 7.4 | 9.3 | 30.8
O=[N+]([O-])c1cc2c(cc1/C=N/n1c(-c3ccccn3)n[nH]c1=S)OCO2 | 26.5 | -4.4 | 39.0 | 73.5* | 5.1 | 50.0
Cc1cc(Nc2ccc(N=Nc3ccc(O)c4ncccc34)cc2)nc(C)n1 | 17.0 | nt | nt | nt | 45.4* | nt
Cc1cccc(-n2c(-c3csc(C)c3)n[nH]c2=S)c1 | 25.2 | 10.4 | -4.3 | 99.2* | 11.1 | 41.4
O=C(CCc1ccccc1)N1CCC[C@@H](Cn2nc(-c3cccs3)ccc2=O)C1 | -59.7 | nt | nt | nt | 10.1 | nt
O=C(CSc1nc2cc(S(=O)(=O)N3CCOCC3)ccc2o1)NC1CCCc2ccccc21 (stereo not drawn) | -33.5 | -3.9 | -5.7 | 75.7* | 10.1 | 54.5
CCOC(=O)c1cc(=O)n2nc(-c3ccc(C)cc3)nc2s1 | 5.8 | 1.7 | 5.4 | 75.3* | 11.8 | -2.8
N/C(=N\OC(=O)COc1ccc2ccccc2c1Br)c1ccccn1 | 61.6* | -5.4 | -7.8 | 20.0 | 22.4 | 19.6
